Tests used:
[1] = target: SRSF protein kinase 1 (Homo sapiens) (UniProt Q96SB4); experiment: Inhibition of SRPK1 at 3 uM
[2] = target: Calcium/calmodulin-dependent protein kinase type IV (Homo sapiens) (UniProt Q16566); experiment: Inhibition of CAMK4 at 3 uM
[3] = target: Serine/threonine-protein kinase BRSK1 (Homo sapiens) (UniProt Q8TDC3); experiment: Inhibition of BRSK1 at 3 uM
[4] = target: Serine/threonine-protein kinase MARK1 (Homo sapiens) (UniProt Q9P0L2); experiment: Inhibition of MARK1 at 3 uM
[5] = target: Proto-oncogene tyrosine-protein kinase ROS (Homo sapiens) (UniProt P08922); experiment: Inhibition of ROS1 at 3 uM
[6] = target: Bone morphogenetic protein receptor type-2 (Homo sapiens) (UniProt Q13873); experiment: Inhibition of BMPR2 at 3 uM
[7] = target: Calcium/calmodulin-dependent protein kinase type 1D (Homo sapiens) (UniProt Q8IU85); experiment: Inhibition of CAMK1D at 3 uM
[8] = target: Epidermal growth factor receptor (Homo sapiens) (UniProt P00533); experiment: Inhibition of EGFR at 3 uM
Outline: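 Single-concentration kinase panel scoring: each value is the percentage of enzyme activity remaining relative to a DMSO-only control. An activity statistically indistinct from DMSO control was scored "no hit".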

[9] = target: Dual specificity testis-specific protein kinase 1 (Homo sapiens) (UniProt Q15569); experiment: Inhibition of TESK1 at 3 uM
[10] = target: Serine/threonine-protein kinase 16 (Homo sapiens) (UniProt O75716); experiment: Inhibition of STK16 at 3 uM
[11] = target: Dual specificity protein kinase CLK3 (Homo sapiens) (UniProt P49761); experiment: Inhibition of CLK3 at 3 uM
[12] = target: Dual specificity mitogen-activated protein kinase kinase 6 (Homo sapiens) (UniProt P52564); experiment: Inhibition of MEK6 at 3 uM
[13] = Half life in Sprague-Dawley rat at 1 mg/kg, iv; conditions: in vivo
Rattus norvegicus [14] = species on record: Rattus norvegicus; conditions: 3 uM
[15] = target: Serine/threonine-protein kinase 36 (Homo sapiens) (UniProt Q9NRP7); experiment: Inhibition of STK36 at 3 uM
[16] = target: Serine/threonine-protein kinase 25 (Homo sapiens) (UniProt O00506); experiment: Inhibition of YSK1 at 3 uM
[17] = target: Myosin light chain kinase, smooth muscle (Homo sapiens) (UniProt Q15746); experiment: Inhibition of MYLK at 3 uM
[18] = target: Phosphorylase b kinase gamma catalytic chain, liver/testis isoform (Homo sapiens) (UniProt P15735); experiment: Inhibition of PHKG2 at 3 uM
Chain of Phosphorylase b kinase gamma catalytic chain, liver/testis isoform (Homo sapiens) (P15735 whole entry, canonical isoform): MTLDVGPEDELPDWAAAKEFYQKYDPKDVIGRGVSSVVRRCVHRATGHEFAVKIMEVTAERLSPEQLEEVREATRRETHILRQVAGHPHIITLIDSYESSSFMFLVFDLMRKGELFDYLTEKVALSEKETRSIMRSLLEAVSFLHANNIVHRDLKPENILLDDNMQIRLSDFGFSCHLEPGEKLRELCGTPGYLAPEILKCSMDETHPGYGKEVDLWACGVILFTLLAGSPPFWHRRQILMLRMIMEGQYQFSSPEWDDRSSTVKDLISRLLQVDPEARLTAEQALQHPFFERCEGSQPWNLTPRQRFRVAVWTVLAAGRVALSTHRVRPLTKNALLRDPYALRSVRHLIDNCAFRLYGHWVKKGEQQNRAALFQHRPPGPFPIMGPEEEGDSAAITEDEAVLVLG

[19] = test system: Tyrosine-protein kinase ABL1 (Homo sapiens), P00519 [T315I]; experiment: Inhibition of ABL1 T315I mutant at 3 uM
[20] = target: BDNF/NT-3 growth factors receptor (Homo sapiens) (UniProt Q16620); experiment: Inhibition of TRKB at 3 uM
[21] = target: Mitogen-activated protein kinase 12 (Homo sapiens) (UniProt P53778); experiment: Inhibition of p38-gamma at 3 uM
[22] = target: Pyroglutamylated RF-amide peptide receptor (Homo sapiens) (UniProt Q96P65); experiment: Inhibition of human GPR103 at 3 uM
Outline: (§1)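 Counter-screen binding/enzyme panel at single 3 μM, n=2; results as percent inhibition. Species per target as listed (rat NMDA, GABAA sites; human receptors, transporters; rabbit ACE).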

[23] = target: Tyrosine-protein kinase ITK/TSK (Homo sapiens) (UniProt Q08881); experiment: Inhibition of ITK at 3 uM
[24] = target: Serine/threonine-protein kinase 10 (Homo sapiens) (UniProt O94804); experiment: Inhibition of LOK at 3 uM
[25] = target: Casein kinase I isoform epsilon (Homo sapiens) (UniProt P49674); experiment: Inhibition of CSNK1E at 3 uM
Chain of Casein kinase I isoform epsilon (Homo sapiens) (P49674 whole entry, looked up, canonical isoform): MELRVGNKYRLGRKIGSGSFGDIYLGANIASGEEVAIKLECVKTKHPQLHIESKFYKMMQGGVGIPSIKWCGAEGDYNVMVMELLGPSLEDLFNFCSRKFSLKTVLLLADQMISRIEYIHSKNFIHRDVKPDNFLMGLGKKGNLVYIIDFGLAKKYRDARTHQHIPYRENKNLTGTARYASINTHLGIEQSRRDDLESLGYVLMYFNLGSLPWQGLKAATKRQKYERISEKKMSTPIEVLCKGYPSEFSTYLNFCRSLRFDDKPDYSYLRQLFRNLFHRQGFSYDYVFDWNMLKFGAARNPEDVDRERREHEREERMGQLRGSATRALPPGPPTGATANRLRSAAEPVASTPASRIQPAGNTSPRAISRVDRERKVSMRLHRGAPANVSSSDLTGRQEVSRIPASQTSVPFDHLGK

[26] = target: Serine/threonine-protein kinase pim-2 (Homo sapiens) (UniProt Q9P1W9); experiment: Inhibition of PIM2 at 3 uM
[27] = target: Mitogen-activated protein kinase kinase kinase 3 (Homo sapiens) (UniProt Q99759); experiment: Inhibition of MAP3K3 at 3 uM
[28] = target: Myosin-IIIa (Homo sapiens) (UniProt Q8NEV4); experiment: Inhibition of MYO3A at 3 uM
[29] = target: Serine/threonine-protein kinase PLK1 (Homo sapiens) (UniProt P53350); experiment: Inhibition of PLK1 at 3 uM
[30] = target: Muscarinic acetylcholine receptor M3 (Homo sapiens) (UniProt P20309); experiment: Inhibition of human muscarinic M3 receptor at 3 uM
[31] = target: NUAK family SNF1-like kinase 2 (Homo sapiens) (UniProt Q9H093); experiment: Inhibition of SNARK at 3 uM
[32] = target: Serine/threonine-protein kinase TNNI3K (Homo sapiens) (UniProt Q59H18); experiment: Inhibition of TNNI3K at 3 uM
[33] = target: Epidermal growth factor receptor (Homo sapiens) (UniProt P04626+P00533+Q15303+P21860); experiment: Inhibition of EGFR E746-A750del mutant at 3 uM; assay type: protein assay
[34] = target: Membrane-associated tyrosine- and threonine-specific cdc2-inhibitory kinase (Homo sapiens) (UniProt Q99640); experiment: Inhibition of PKMYT1 at 3 uM
[35] = target: Serine/threonine-protein kinase D1 (Homo sapiens) (UniProt Q15139); experiment: Inhibition of PRKD1 at 3 uM
Chain of Serine/threonine-protein kinase D1 (Homo sapiens) (Q15139 whole entry): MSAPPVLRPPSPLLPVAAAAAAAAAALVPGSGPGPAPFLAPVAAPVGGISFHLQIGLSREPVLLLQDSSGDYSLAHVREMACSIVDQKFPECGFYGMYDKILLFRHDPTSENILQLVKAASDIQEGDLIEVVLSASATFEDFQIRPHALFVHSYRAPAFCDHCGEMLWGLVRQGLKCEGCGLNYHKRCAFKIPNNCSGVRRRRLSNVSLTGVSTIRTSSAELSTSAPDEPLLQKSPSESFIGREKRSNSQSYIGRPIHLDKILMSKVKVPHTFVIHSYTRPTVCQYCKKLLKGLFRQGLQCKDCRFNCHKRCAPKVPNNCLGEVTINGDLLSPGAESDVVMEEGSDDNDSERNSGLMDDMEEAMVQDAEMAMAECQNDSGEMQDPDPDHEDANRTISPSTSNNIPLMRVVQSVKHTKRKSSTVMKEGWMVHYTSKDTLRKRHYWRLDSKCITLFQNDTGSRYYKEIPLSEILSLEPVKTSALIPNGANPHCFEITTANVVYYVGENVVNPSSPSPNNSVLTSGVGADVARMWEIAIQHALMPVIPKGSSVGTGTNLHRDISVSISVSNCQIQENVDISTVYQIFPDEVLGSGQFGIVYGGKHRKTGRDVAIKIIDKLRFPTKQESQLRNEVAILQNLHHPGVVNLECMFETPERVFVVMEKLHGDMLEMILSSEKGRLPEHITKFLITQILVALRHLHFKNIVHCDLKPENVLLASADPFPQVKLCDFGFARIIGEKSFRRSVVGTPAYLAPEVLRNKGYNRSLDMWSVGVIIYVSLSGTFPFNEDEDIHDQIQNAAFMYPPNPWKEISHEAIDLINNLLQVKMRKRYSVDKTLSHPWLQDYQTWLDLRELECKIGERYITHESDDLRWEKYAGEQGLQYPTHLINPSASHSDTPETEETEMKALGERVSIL

[36] = target: Serine/threonine-protein kinase BRSK2 (Homo sapiens) (UniProt Q8IWQ3); experiment: Inhibition of BRSK2 at 3 uM
[37] = target: Serine/threonine-protein kinase PAK 3 (Homo sapiens) (UniProt O75914); experiment: Inhibition of PAK3 at 3 uM
[38] = test system: Mast/stem cell growth factor receptor Kit (Homo sapiens), P10721 [D816V]; experiment: Inhibition of KIT D816V mutant at 3 uM
Chain of Mast/stem cell growth factor receptor Kit (Homo sapiens), P10721 [D816V] (P10721 whole entry D816V): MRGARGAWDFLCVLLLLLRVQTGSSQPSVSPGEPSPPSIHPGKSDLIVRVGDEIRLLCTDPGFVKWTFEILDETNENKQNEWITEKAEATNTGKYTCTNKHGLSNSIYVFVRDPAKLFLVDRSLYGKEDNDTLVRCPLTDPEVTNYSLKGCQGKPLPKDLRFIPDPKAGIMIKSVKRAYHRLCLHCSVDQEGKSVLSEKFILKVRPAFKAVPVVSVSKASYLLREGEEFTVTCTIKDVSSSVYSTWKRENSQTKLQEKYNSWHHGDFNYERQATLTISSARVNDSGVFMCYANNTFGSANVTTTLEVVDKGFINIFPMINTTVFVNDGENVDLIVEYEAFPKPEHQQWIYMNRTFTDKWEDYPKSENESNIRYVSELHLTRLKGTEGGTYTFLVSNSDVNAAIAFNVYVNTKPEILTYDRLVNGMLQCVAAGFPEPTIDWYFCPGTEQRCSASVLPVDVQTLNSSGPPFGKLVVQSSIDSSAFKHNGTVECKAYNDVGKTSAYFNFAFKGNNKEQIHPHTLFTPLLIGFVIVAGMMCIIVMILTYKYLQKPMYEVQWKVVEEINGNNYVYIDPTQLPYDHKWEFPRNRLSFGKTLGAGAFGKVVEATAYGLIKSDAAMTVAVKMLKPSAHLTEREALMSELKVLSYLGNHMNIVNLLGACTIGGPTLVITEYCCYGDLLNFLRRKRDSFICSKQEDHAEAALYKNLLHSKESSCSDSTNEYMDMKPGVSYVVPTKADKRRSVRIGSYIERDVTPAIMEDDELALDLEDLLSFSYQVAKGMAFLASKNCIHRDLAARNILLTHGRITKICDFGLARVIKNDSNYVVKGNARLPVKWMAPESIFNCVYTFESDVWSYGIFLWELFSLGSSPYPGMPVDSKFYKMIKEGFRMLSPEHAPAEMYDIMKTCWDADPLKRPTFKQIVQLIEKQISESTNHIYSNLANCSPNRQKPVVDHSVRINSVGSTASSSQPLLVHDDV

[39] = target: Sodium-dependent dopamine transporter (Homo sapiens) (UniProt Q01959); experiment: Inhibition of human DAT at 3 uM; outline: as §1
[40] = target: Platelet-derived growth factor receptor beta (Homo sapiens) (UniProt P09619); experiment: Inhibition of PDGFRB at 3 uM
[41] = target: 3-phosphoinositide-dependent protein kinase 1 (Homo sapiens) (UniProt O15530); experiment: Inhibition of PDPK1 at 3 uM
Rattus norvegicus [42] = species on record: Rattus norvegicus; conditions: 3 uM; remark: listed apart in the source
[43] = target: NT-3 growth factor receptor (Homo sapiens) (UniProt Q16288); experiment: Inhibition of TRKC at 3 uM
[44] = target: Serine/threonine-protein kinase pim-3 (Homo sapiens) (UniProt Q86V86); experiment: Inhibition of PIM3 at 3 uM
[45] = target: Myosin-IIIb (Homo sapiens) (UniProt Q8WXR4); experiment: Inhibition of MYO3B at 3 uM
Chain of Myosin-IIIb (Homo sapiens) (Q8WXR4 whole entry): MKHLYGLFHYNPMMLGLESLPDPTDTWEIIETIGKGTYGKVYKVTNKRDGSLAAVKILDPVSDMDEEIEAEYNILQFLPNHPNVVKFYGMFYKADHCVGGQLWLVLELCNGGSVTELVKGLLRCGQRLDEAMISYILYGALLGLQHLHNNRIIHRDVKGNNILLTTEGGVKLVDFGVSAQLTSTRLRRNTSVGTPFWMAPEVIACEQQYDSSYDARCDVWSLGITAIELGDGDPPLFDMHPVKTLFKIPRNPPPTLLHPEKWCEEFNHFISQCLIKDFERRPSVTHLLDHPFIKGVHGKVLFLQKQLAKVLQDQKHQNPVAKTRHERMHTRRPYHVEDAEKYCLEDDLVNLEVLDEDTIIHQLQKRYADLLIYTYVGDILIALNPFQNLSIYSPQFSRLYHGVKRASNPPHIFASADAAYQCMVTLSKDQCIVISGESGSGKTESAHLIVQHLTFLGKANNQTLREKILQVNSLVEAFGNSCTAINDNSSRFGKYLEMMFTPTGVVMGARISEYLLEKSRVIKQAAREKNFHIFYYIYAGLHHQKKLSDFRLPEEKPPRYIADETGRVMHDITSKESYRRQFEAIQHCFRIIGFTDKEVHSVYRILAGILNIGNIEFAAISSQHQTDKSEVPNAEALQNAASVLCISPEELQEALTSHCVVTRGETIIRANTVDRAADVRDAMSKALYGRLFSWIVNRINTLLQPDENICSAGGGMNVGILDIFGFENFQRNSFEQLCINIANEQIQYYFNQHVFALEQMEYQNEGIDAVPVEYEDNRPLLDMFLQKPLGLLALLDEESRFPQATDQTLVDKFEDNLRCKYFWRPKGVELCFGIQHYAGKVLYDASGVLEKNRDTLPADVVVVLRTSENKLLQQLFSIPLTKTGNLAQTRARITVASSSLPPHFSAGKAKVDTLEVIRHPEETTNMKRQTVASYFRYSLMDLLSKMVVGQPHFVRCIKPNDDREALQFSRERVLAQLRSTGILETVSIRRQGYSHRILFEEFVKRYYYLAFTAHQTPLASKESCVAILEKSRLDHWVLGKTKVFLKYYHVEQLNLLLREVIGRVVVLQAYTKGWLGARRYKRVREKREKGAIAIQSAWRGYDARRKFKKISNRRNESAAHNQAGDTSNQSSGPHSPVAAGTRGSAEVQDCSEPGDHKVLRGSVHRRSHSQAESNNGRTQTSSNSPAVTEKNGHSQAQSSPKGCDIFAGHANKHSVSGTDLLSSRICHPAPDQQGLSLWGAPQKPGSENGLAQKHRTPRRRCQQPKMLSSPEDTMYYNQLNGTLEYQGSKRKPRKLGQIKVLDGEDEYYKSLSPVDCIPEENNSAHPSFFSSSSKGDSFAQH

Homo sapiens = species on record: Homo sapiens; conditions: 3 uM

Chain of Serine/threonine-protein kinase BRSK1 (Homo sapiens) (Q8TDC3 whole entry): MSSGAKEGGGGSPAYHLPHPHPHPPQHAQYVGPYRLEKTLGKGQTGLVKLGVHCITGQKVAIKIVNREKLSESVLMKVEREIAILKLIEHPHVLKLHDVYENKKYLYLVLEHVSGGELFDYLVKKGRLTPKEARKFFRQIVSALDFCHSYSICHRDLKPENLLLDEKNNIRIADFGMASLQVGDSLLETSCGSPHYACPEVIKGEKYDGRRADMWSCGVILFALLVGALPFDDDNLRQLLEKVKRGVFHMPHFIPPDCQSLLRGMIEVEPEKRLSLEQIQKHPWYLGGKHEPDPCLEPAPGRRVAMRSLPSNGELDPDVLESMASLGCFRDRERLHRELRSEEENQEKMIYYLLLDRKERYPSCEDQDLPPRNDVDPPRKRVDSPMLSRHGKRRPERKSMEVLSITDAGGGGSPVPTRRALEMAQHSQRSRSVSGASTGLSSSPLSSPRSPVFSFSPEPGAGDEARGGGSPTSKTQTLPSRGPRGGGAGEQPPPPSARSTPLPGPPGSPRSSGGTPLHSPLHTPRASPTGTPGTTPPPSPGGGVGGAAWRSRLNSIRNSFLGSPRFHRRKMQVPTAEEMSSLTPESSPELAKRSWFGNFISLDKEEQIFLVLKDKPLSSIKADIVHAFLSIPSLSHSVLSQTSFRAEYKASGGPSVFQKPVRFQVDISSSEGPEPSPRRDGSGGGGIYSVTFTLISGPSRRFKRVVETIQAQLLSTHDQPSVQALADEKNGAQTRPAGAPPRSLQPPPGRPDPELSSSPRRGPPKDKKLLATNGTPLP

`CN(C)CCOc1cc(-c2cn[nH]c2)ccc1NC(=O)C1COc2ccccc2O1` (stereo unspecified) [SR-3677] gave an inhibition [1] of less than 10%, an inhibition [2] of less than 10% and an inhibition [3] of less than 10%. It also gave an inhibition [4] of less than 10%, an inhibition [5] of less than 10% and an inhibition [6] of less than 10%. It also gave an inhibition [7] of less than 10%, an inhibition [8] of less than 10% and an inhibition [9] of less than 10%. It also gave an inhibition [10] of less than 10%, an inhibition [11] of less than 10% and an inhibition [12] of less than 10%. The half-life [13] was 48 min, the inhibition (Rattus norvegicus [14]) was -4% and the inhibition [15] was less than 10%. It also gave an inhibition [16] of less than 10%, an inhibition [17] of less than 10% and an inhibition [18] of less than 10%. For the same compound, the inhibition [19] was less than 10%, the inhibition [20] was less than 10% and the inhibition [21] was less than 10%. The inhibition [22] was 25%, the inhibition [23] was less than 10% and the inhibition [24] was less than 10%. The inhibition [25] was less than 10%, the inhibition [26] was less than 10% and the inhibition [27] was less than 10%. For the same compound, the inhibition [28] was less than 10%, the inhibition [29] was less than 10% and the inhibition [30] was 3%. For the same compound, the inhibition [31] was less than 10%, the inhibition [32] was less than 10% and the inhibition [33] was less than 10%. For the same compound, the inhibition [34] was less than 10%, the inhibition [35] was less than 10% and the inhibition [36] was less than 10%. It also gave an inhibition [37] of less than 10%, an inhibition [38] of less than 10% and an inhibition [39] of 37%. It also gave an inhibition [40] of less than 10%, an inhibition [41] of less than 10% and an inhibition (Rattus norvegicus [42]) of -1%. For the same compound, the inhibition [43] was less than 10%, the inhibition [44] was less than 10% and the inhibition [45] was less than 10%. For the same compound, the inhibition (Homo sapiens) was 4%.

From ChEMBL document CHEMBL1142492 (J Med Chem, 2008)
